ChEMBL document CHEMBL4043075, “Development of Fluorinated Analogues of Perhexiline with Improved Pharmacokinetic Properties and Retained Efficacy” (J Med Chem, 2017)

Legend:
CYP2D6 = CYP2D6 (Homo sapiens, UniProt P10635); test: Drug metabolism assessed as human CYP2D6-mediated compound degradation by measuring half life at 5 uM up to 45 mins in presence of NADPH by LC-MS/MS analysis; type: ADME
[1] = biological target: T1, Carnitine O-palmitoyltransferase 1, muscle isoform (Rattus norvegicus, UniProt Q63704); test: Inhibition of Wistar rat heart mitochondrial CPT-1 assessed as reduction in conversion of palmitoyl CoA and L-carnitine into palmitoylcarnitine preincubated for 3 mins followed by L-carnitine and palmitoyl CoA addition measured for 3.5 mins by spectrophotometric analysis
T1 sequence (Q63704 whole entry): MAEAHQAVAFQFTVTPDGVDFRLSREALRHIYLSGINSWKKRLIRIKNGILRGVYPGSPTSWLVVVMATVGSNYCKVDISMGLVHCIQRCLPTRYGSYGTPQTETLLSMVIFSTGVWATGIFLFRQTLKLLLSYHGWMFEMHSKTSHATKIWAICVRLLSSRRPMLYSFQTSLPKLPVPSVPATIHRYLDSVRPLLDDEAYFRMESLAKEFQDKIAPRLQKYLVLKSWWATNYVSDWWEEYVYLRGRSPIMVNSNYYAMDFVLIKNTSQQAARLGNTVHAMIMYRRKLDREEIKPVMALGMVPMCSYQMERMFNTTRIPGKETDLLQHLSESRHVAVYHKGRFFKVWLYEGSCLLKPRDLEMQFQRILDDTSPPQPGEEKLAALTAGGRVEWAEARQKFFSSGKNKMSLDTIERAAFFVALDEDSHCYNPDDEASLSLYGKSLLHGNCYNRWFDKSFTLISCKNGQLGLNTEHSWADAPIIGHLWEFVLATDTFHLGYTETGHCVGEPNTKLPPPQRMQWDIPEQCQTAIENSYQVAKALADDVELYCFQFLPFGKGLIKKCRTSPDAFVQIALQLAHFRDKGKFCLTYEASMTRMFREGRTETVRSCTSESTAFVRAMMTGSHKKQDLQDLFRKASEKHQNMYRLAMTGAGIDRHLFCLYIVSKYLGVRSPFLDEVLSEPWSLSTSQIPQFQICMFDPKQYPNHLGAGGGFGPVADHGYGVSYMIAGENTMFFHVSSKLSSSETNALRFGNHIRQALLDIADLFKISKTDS

[2] = Half life in Sprague-Dawley rat liver microsomes at 3 uM up to 45 mins in presence of NADPH by LC-MS/MS analysis; type: ADME, microsome
[3] = Half life in human liver microsomes at 3 uM up to 45 mins in presence of NADPH by LC-MS/MS analysis; type: ADME, microsome
[4] = Stability of the compound in pH 7.4 PBS buffer at 37 degC after 1 hr; type: physicochemical; conditions: pH 7.4, 1 h
Summary of the method: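 Compound incubated 1 h in pH 7.4 PBS at 37 °C, then checked for decomposition.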

[5] = Drug uptake in Sprague-Dawley rat myocardium at 10 mg/kg, po administered via gavage every 24 hrs measured at 8 hrs post last dose by LC-MS/MS analysis; type: ADME, organism-based; conditions: read-out: Drug uptake
Summary of the method: (§1)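 Male Sprague-Dawley rats, daily oral dosing at 10 mg/kg. Plasma sampled at 1, 2, 4, 8 and 24 h after dosing, n = 3 per timepoint. Myocardium measured at 1 and 8 h. Myocardium:plasma ratio taken from drug concentration.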

[6] = Drug uptake in BALB/c mouse myocardium at 10 mg/kg, po administered via gavage every 24 hrs for 7 days measured 8 hrs post last dose by LC-MS/MS analysis; type: ADME, organism-based; conditions: read-out: Drug uptake
Summary of the method: (§2)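 Male BALB/c mice, daily oral gavage at 10 mg/kg. Plasma and myocardium sampled 1, 4, 8 and 24 h after dosing, n = 3 per timepoint. […] Myocardium:plasma ratios taken from drug concentration or from AUC. Student's t-test used.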

[7] = Ratio of drug level in myocardium to plasma in BALB/c mouse at 10 mg/kg, po administered via gavage every 24 hrs for 7 days measured 4 hrs post last dose by LC-MS/MS analysis; type: ADME, organism-based; conditions: myocardium and plasma; summary of the method: as §2
[8] = Ratio of drug level in myocardium to plasma in BALB/c mouse at 10 mg/kg, po administered via gavage every 24 hrs for 7 days measured 1 hr post last dose by LC-MS/MS analysis; type: ADME, organism-based; conditions: myocardium and plasma; summary of the method: as §2
[9] = Ratio of AUC (0 to 24 hrs) in myocardium to plasma in BALB/c mouse at 10 mg/kg, po administered via gavage every 24 hrs for 7 days measured post last dose by LC-MS/MS analysis; type: ADME, organism-based; conditions: myocardium and plasma, read-out: Ratio AUC; summary of the method: as §2
[10] = Plasma concentration in Sprague-Dawley rat at 10 mg/kg, po administered via gavage every 24 hrs measured at 2 hrs post last dose by LC-MS/MS analysis; type: ADME, organism-based; summary of the method: as §1
[11] = Plasma concentration in BALB/c mouse at 10 mg/kg, po administered via gavage every 24 hrs for 7 days measured 8 hrs post last dose by LC-MS/MS analysis; type: ADME, organism-based; summary of the method: as §2
[12] = Plasma concentration in Sprague-Dawley rat at 10 mg/kg, po administered via gavage every 24 hrs measured at 1 hr post dose by LC-MS/MS analysis; type: ADME, organism-based; summary of the method: as §1
[13] = Drug uptake in BALB/c mouse myocardium at 10 mg/kg, po administered via gavage every 24 hrs for 7 days measured 4 hrs post last dose by LC-MS/MS analysis; type: ADME, organism-based; conditions: read-out: Drug uptake; summary of the method: as §2
[14] = Plasma concentration in Sprague-Dawley rat at 10 mg/kg, po administered via gavage every 24 hrs measured at 4 hrs post last dose by LC-MS/MS analysis; type: ADME, organism-based; summary of the method: as §1
[15] = Ratio of drug level in myocardium to plasma in Sprague-Dawley rat at 10 mg/kg, po administered via gavage every 24 hrs measured at 1 hr post dose by LC-MS/MS analysis; type: ADME, organism-based; conditions: myocardium and plasma; summary of the method: as §1
[16] = Plasma concentration in Sprague-Dawley rat at 10 mg/kg, po administered via gavage every 24 hrs measured at 8 hrs post last dose by LC-MS/MS analysis; type: ADME, organism-based; summary of the method: as §1
[17] = AUC (0 to 24 hrs) in BALB/c mouse plasma at 10 mg/kg, po administered via gavage every 24 hrs for 7 days measured post last dose by LC-MS/MS analysis; type: ADME, organism-based; design: dose 10 mg/kg, time < 24 hr, route oral; summary of the method: as §2
[18] = Ratio of drug level in myocardium to plasma in Sprague-Dawley rat at 10 mg/kg, po administered via gavage every 24 hrs measured at 8 hrs post dose by LC-MS/MS analysis; type: ADME, organism-based; conditions: myocardium and plasma; summary of the method: as §1
[19] = AUC (0 to 24 hrs) in BALB/c mouse myocardium at 10 mg/kg, po administered via gavage every 24 hrs for 7 days measured post last dose by LC-MS/MS analysis; type: ADME, organism-based; design: time < 24 hr, dose 10 mg/kg, route oral; summary of the method: as §2
Heart [20] = test: Cardioprotective activity in Langendorff perfused C57BL/6 mouse heart assessed as increase in cardiac contractility at 2 uM perfused for 30 mins in presence of high fat relative to control; type: functional
Summary of the method: (§3)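 Isolated C57BL/6 hearts (25-30 g) retrogradely perfused at constant 80 mmHg, 37 °C, 95% O2/5% CO2, with modified Krebs containing 1.2 mM sodium palmitate conjugated to 3% BSA. After 10 min stabilisation, 30 min perfusion with control buffer or compound at 2 or 10 µM. LVdP/dt max and min derived from LV pressure over 40 min; mean ± SEM, n = 12-19, 1-way ANOVA with Bonferroni.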

[21] = Drug uptake in BALB/c mouse myocardium at 10 mg/kg, po administered via gavage every 24 hrs for 7 days measured 1 hr post last dose by LC-MS/MS analysis; type: ADME, organism-based; conditions: read-out: Drug uptake; summary of the method: as §2
[22] = Plasma concentration in BALB/c mouse at 10 mg/kg, po administered via gavage every 24 hrs for 7 days measured at 1 hr post last dose by LC-MS/MS analysis; type: ADME, organism-based; summary of the method: as §2
[23] = Drug uptake in Sprague-Dawley rat myocardium at 10 mg/kg, po administered via gavage every 24 hrs measured at 1 hr post last dose by LC-MS/MS analysis; type: ADME, organism-based; conditions: read-out: Drug uptake; summary of the method: as §1
Heart [24] = test: Cardioprotective activity in Langendorff perfused C57BL/6 mouse heart assessed as increase in cardiac relaxation at 2 uM perfused for 30 mins in presence of high fat relative to control; type: functional; summary of the method: as §3
[25] = Ratio of drug level in myocardium to plasma in BALB/c mouse at 10 mg/kg, po administered via gavage every 24 hrs for 7 days measured 8 hrs post last dose by LC-MS/MS analysis; type: ADME, organism-based; conditions: myocardium and plasma; summary of the method: as §2
[26] = Plasma concentration in BALB/c mouse at 10 mg/kg, po administered via gavage every 24 hrs for 7 days measured 4 hrs post last dose by LC-MS/MS analysis; type: ADME, organism-based; summary of the method: as §2

Chain of CYP2D6 (P10635 whole entry, canonical isoform): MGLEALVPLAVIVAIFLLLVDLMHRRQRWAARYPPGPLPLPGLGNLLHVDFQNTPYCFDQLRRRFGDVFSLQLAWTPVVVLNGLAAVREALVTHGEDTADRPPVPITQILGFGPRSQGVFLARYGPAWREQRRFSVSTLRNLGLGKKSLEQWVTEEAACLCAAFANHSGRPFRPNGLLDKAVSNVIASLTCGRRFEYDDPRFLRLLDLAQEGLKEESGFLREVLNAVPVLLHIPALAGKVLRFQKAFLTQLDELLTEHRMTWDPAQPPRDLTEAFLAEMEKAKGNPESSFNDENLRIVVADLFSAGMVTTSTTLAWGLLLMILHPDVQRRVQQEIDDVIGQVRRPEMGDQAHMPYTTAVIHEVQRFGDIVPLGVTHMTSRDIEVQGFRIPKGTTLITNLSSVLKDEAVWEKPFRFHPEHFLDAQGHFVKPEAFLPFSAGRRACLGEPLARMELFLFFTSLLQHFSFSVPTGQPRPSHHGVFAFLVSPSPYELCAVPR

## C1CCC(C(CC2CCCCN2)C2CCOCC2)CC1 (configuration not stated)
CYP2D6
  half-life at 5 µM: 7 min
[1]
  IC50: 715 µM
[2]
  half-life at 3 µM: 31 min
[3]
  half-life at 3 µM: 84 min
[4]
  Stability: Stable

## C1CCC(C(CC2CCCCN2)C2CCC2)CC1 (configuration not stated)
[2]
  half-life at 3 µM: 10 min
[3]
  half-life at 3 µM: > 200 min
[4]
  Stability: Stable

## C1CCC(CC(C2CCCC2)C2CCCC2)NC1 (configuration not stated)
[1]
  IC50: 19 µM
[2]
  half-life at 3 µM: 14 min
[3]
  half-life at 3 µM: 50 min
[4]
  Stability: Stable

## Fc1ccc(C(CC2CCCCN2)C2CCCCC2)cc1 (configuration not stated)
[2]
  half-life at 3 µM: 7 min
[3]
  half-life at 3 µM: 79 min
[4]
  Stability: Stable

## C1CCC(C(C[C@@H]2CCCCN2)C2CCCCC2)CC1
[1]
  IC50: 14 µM
[2]
  half-life at 3 µM: 11 min
[3]
  half-life at 3 µM: 65 min

## C1CCC(CC(C2CCCC2)C2CC2)NC1 (configuration not stated)
[2]
  half-life at 3 µM: 3 min
[3]
  half-life at 3 µM: 27 min
[4]
  Stability: Stable

## C1CCC(C(CC2CCCCN2)C2CCCCC2)CC1 (racemic) [PERHEXILINE]
[5]
  concentration at 8 h: 361 ng/mL
[6]
  concentration at 8 h: 29.2 ng/mL
[7]
  Kp at 4 h: 4.9
[8]
  Kp at 1 h: 5.7
[9]
  Kp: 2.4
[10]
  concentration at 2 h: 113 ng/mL
[11]
  concentration at 8 h: 6 ng/mL
[12]
  concentration at 1 h: 99.9 ng/mL
[13]
  concentration at 4 h: 126 ng/mL
[14]
  concentration at 4 h: 97.4 ng/mL
[15]
  Kp at 1 h: 19
CYP2D6
  half-life at 5 µM: 14 min
[16]
  concentration at 8 h: 31.4 ng/mL
[1]
  IC50: 11 µM
[17]
  AUC at 24 h: 876 ng·h/mL
[18]
  Kp at 8 h: 11.5
[19]
  AUC at 24 h: 2110 ng·h/mL
Heart [20]
  fold change (FC): 2.1
[2]
  half-life at 3 µM: 21 min
[21]
  concentration at 1 h: 664 ng/mL
[22]
  concentration at 1 h: 116 ng/mL
[23]
  concentration at 1 h: 1900 ng/mL
Heart [24]
  fold change (FC): 3.2
[3]
  half-life at 3 µM: 100 min
[25]
  Kp at 8 h: 4.8
[26]
  concentration at 4 h: 28.3 ng/mL

## C1CCC(CC(C2CCCC2)C2CCC2)NC1 (configuration not stated)
[2]
  half-life at 3 µM: 7 min
[3]
  half-life at 3 µM: 51 min
[4]
  Stability: Stable

## CC(C)(COP(=O)(O)OP(=O)(O)OC[C@H]1O[C@@H](n2cnc3c(N)ncnc32)[C@H](O)[C@@H]1OP(=O)(O)O)[C@@H](O)C(=O)NCCC(=O)NCCSC(=O)CC(=O)O [MALONYL-COENZYME A]
[1]
  IC50: 1.2 µM

## OC1CCC(C(CC2CCCCN2)C2CCCCC2)CC1 (configuration not stated)
[1]
  IC50: 475 µM
